Converted amounts (≈) assume the structure as drawn. The source made the active and inactive calls. The rule behind the calls is not given here.
Key:
Staphylococcus aureus [1] = assay: Antibacterial activity against vancomycin-resistant Staphylococcus aureus isolate 1 after 16 hrs by broth micro dilution method; format: functional; conditions: isolate 1, 16 h
Outline: (§1)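 Mueller-Hinton broth microdilution. Bacteria were grown overnight at 37 °C with shaking, diluted 1:100 and grown to mid-exponential phase. About 3 × 10^5 CFU per well went into MH with test compound (0–256 μg/mL) in DMSO vehicle. Plates were incubated at 37 °C for 16 h. MIC was the lowest concentration without growth visible by eye; three independent assays.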

Staphylococcus aureus [2] = assay: Antibacterial activity against vancomycin-resistant Staphylococcus aureus isolate 10 after 16 hrs by broth micro dilution method; format: functional; conditions: isolate 10, 16 h; outline: as §1
Staphylococcus aureus [3] = assay: Antibacterial activity against Staphylococcus aureus ATCC 25923 after 16 hrs by broth micro dilution method; format: functional; conditions: ATCC 25923, 16 h; outline: as §1
Escherichia coli = assay: Antibacterial activity against Escherichia coli RFM795 harboring lptD gene mutant after 16 hrs by broth micro dilution method; format: functional; conditions: RFM795, 16 h; outline: as §1
Staphylococcus aureus [4] = assay: Antibacterial activity against methicillin-resistant Staphylococcus aureus; format: functional; outline: as §1
[5] = test system: UDP-N-acetylglucosamine 1-carboxyvinyltransferase 2 (Staphylococcus aureus); assay: Inhibition of GST-tagged Staphylococcus aureus MurZ expressed in Escherichia coli BL21(DE3) cells preincubated with PEP and enzyme for 10 mins followed by UDP-GlcNAc addition measured after 3 hrs by HPLC analysis
Staphylococcus aureus [6] = assay: Antibacterial activity against methicillin-resistant Staphylococcus aureus LAC JE2 after 16 hrs by broth micro dilution method; format: functional; conditions: LAC JE2, 16 h; outline: as §1
Staphylococcus aureus [7] = assay: Antibacterial activity against methicillin-sensitive Staphylococcus aureus UAMS-1 after 16 hrs by broth micro dilution method; format: functional; conditions: UAMS-1, 16 h; outline: as §1
[8] = target: UDP-N-acetylglucosamine 1-carboxyvinyltransferase (Escherichia coli K-12) (UniProt P0A749); assay: Inhibition of GST-tagged Escherichia coli MurA expressed in Escherichia coli BL21(DE3) cells preincubated with PEP and enzyme for 10 mins followed by UDP-GlcNAc addition measured after 3 hrs by HPLC analysis
UDP-N-acetylglucosamine 1-carboxyvinyltransferase (Escherichia coli K-12), sequence (P0A749 whole entry): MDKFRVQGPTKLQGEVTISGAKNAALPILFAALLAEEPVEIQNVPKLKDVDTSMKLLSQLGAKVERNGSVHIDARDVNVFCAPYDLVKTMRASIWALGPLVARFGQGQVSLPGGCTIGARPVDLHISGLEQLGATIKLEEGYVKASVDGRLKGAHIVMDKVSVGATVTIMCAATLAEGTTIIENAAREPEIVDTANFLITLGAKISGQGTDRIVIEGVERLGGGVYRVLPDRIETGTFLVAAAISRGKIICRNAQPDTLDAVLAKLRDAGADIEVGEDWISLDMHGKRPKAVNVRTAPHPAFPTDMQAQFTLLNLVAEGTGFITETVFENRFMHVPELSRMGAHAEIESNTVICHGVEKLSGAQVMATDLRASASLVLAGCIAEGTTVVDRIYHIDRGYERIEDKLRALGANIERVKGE
Outline: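 GST-tagged enzyme, GST removed by PreScission protease after glutathione affinity capture. Conditions: 50 mM Tris, 2 mM KCl, room temperature (25 °C), in triplicate. Enzyme preincubated 10 min with PEP and compound, then UDP-GlcNAc added. Substrate and product separated by MonoQ anion-exchange HPLC with an ammonium bicarbonate gradient. Percent inhibition taken from UDP-GlcNAc/EP-UDP-GlcNAc peak areas.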

[9] = target: T1, UDP-N-acetylglucosamine 1-carboxyvinyltransferase 1 (Staphylococcus aureus subsp. aureus N315, UniProt P84058); assay: Inhibition of GST-tagged Staphylococcus aureus MurA expressed in Escherichia coli BL21(DE3) cells preincubated with PEP and enzyme for 10 mins followed by UDP-GlcNAc addition measured after 3 hrs by HPLC analysis
T1 sequence (P84058 whole entry): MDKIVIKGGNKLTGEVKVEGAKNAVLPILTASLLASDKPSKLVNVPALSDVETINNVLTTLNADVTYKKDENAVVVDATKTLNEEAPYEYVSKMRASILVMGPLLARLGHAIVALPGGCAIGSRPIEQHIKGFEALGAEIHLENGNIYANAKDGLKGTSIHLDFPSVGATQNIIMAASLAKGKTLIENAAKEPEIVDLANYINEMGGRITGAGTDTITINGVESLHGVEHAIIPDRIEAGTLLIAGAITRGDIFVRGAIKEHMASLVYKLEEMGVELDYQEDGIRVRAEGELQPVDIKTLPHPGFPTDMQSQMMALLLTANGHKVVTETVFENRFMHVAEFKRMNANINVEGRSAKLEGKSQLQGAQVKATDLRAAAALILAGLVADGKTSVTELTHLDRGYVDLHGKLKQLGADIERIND
Outline: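 Purified S. aureus MurA (GST tag cleaved off by PreScission protease, 350 nM) was preincubated 10 min with 300 μM PEP and albocycline (0–5000 μM) in 50 mM Tris, 2 mM KCl at 25 °C, in triplicate. UDP-GlcNAc was then added and the reaction run 3 h at room temperature. UDP-GlcNAc and EP-UDP-GlcNAc were separated by MonoQ anion-exchange HPLC with an ammonium bicarbonate gradient. Percent inhibition came from relative peak areas, and IC50 from a nonlinear dose-response fit.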

[10] = target: T2, UDP-N-acetylglucosamine 1-carboxyvinyltransferase 1 (Staphylococcus aureus subsp. aureus N315) (UniProt P84058); assay: Inhibition of GST-tagged Staphylococcus aureus MurA expressed in Escherichia coli BL21(DE3) cells assessed as reduction in EP-UDP-GlcNAc production at 650 uM preincubated with PEP and enzyme for 10 mins followed by UDP-GlcNAc addition measured after 3 hrs by HPLC analysis
T2 sequence (whole entry): T1 sequence (P84058 whole entry)
Outline: (§2)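 Tag-cleaved S. aureus MurA, 1.0 μg. Preincubated 10 min on ice with 650 μM compound plus 400 μM PEP or 400 μM UDP-GlcNAc. Reaction started with 600 μM of the other substrate, then run 3 h at room temperature in triple replicates. UDP-GlcNAc and EP-UDP-GlcNAc separated by anion-exchange HPLC.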

[11] = target: T2, UDP-N-acetylglucosamine 1-carboxyvinyltransferase 1 (Staphylococcus aureus subsp. aureus N315); assay: Inhibition of GST-tagged Staphylococcus aureus MurA expressed in Escherichia coli BL21(DE3) cells assessed as reduction in EP-UDP-GlcNAc production at 650 uM preincubated with UDP-GlcNAc and enzyme for 10 mins followed by PEP addition measured after 3 hrs by HPLC analysis; outline: as §2
HepG2 = assay: Cytotoxicity against human HepG2 cells at <= 64 ug/ml by MTT assay; format: cell-based
Outline: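 HepG2 human hepatocellular carcinoma cells; colorimetric MTT cell proliferation assay; compound tested at final concentrations up to 64 μg/mL.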

[12] = target: T1, UDP-N-acetylglucosamine 1-carboxyvinyltransferase 1; assay: Inhibition of Staphylococcus aureus MurA assessed as reduction in [3H]GlcNAc uptake
Staphylococcus aureus [13] = assay: Antibacterial activity against vancomycin-intermediate Staphylococcus aureus Mu50 after 16 hrs by broth micro dilution method; format: functional; conditions: Mu50, 16 h; outline: as §1

Compound	MIC (Staphylococcus aureus [1])	MIC (Staphylococcus aureus [2])	MIC (Staphylococcus aureus [3])	MIC (Escherichia coli)	MIC (Staphylococcus aureus [4])	inhibition [5]	MIC (Staphylococcus aureus [6])	MIC (Staphylococcus aureus [7])	inhibition [8]	IC50 [9]	inhibition [10]	inhibition [11]	Activity (HepG2)	IC50 [12]	MIC (Staphylococcus aureus [13])
CN[C@H](CC(C)C)C(=O)N[C@H]1C(=O)N[C@@H](CC(N)=O)C(=O)N[C@H]2C(=O)N[C@H]3C(=O)N[C@H](C(=O)N[C@H](C(=O)O)c4cc(O)cc(O)c4-c4cc3ccc4O)[C@H](O)c3ccc(c(Cl)c3)Oc3cc2cc(c3O[C@@H]2O[C@H](CO)[C@@H](O)[C@H](O)[C@H]2O[C@H]2C[C@](C)(N)[C@H](O)[C@H](C)O2)Oc2ccc(cc2Cl)[C@H]1O [VANCOMYCIN]	> 64 µg/mL	> 64 µg/mL	–	–	–	–	–	–	–	–	–	–	–	–	–
C[C@@H]1O[C@@H]1P(=O)(O)O [FOSFOMYCIN]	–	–	32 µg/mL (≈ 232 µM)	1 µg/mL (≈ 7.24 µM)	–	–	–	–	–	–	–	–	–	–	–
CO[C@H]1/C=C/[C@@](C)(O)/C=C/C(=O)O[C@H](C)[C@@H](C)CC/C=C/1C	4 µg/mL (≈ 13 µM)	1 µg/mL (≈ 3.24 µM)	1 µg/mL (≈ 3.24 µM)	> 256 µg/mL	0.5 to 1 µg/mL (≈ 1.62 to 3.24 µM)	inactive	2 µg/mL (≈ 6.48 µM)	0.5 µg/mL (≈ 1.62 µM)	inactive	480 µM	Active	inactive	Non-Toxic	112 µM	2 µg/mL (≈ 6.48 µM)

Source: ChEMBL document CHEMBL4118218, “Elucidating the inhibition of peptidoglycan biosynthesis in Staphylococcus aureus by albocycline, a macrolactone isolated from Streptomyces maizeus” (Bioorg Med Chem, 2018)
